Experimental data: ChEMBL document CHEMBL1287653, “Structural modifications on the phenazine N,N'-dioxide-scaffold looking for new selective hypoxic cytotoxins” (Eur J Med Chem, 2010)

How the values were obtained:
Calf thymus DNA [1] = assay: Binding affinity to calf thymus DNA assessed as ratio of final absorbance area to absorbance of compound at 100 uM after 24 hrs by UV spectrophotometer analysis; type: nucleic-acid assay; conditions: Bos taurus
Method in brief: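 Calf thymus DNA in 10 mM Tris-HCl, pH 7.4. Compound stock 10^-4 M (≤5% solvent), diluted with water to 2 × 10^-5 M, then mixed 1:1 with DNA solution. Rotated 24 h; UV spectra taken at 20 °C in a 1-cm cell. Areas of a 20 nm band at λmax at 0 and 24 h; reported as a24/a0.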

Calf thymus DNA [2] = assay: Binding affinity to calf thymus DNA assessed as fluorescence quenching at 20 uM after 24 hrs by fluorescence spectroscopy analysis; type: nucleic-acid assay; design: unit not given here; conditions: Bos taurus
[3] = Cytotoxicity against chinese hamster V79 cells assessed as survival fraction under normoxic condition at 20 uM after 7 days by crystal violet staining relative to control; type: cell-based, Cricetulus griseus; conditions: read-out: Activity
Method in brief: (§1)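 Exponential-phase V79 cells trypsinized into gassed suspension culture (2 × 10^4 cells/mL, EMEM, 10% FBS, 10 mM HEPES). Compound added 30 min after gassing began, in duplicate flasks, with a DMSO control; exposure 2 h. Cells then plated for colony formation at 37 °C, 5% CO2, for 7 days and stained with crystal violet. Colonies >64 cells counted; survival = PEtreated/PEcontrol × 100; means of two experiments.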

V79 [4] = assay: Cytotoxicity against chinese hamster V79 cells assessed as survival fraction under hypoxic condition at 20 uM after 7 days by crystal violet staining relative to control; type: functional, Cricetulus griseus
Method in brief: (§2)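 V79 Chinese hamster lung fibroblasts grown in EMEM with 10% FBS, then set up as suspension cultures (2 × 10^4 cells/mL, EMEM, 10% FBS, 10 mM HEPES) under simulated hypoxic gassing. Compound in DMSO added 30 min after gassing began, duplicate flasks per dose, 2 h exposure. Cells then plated and grown 7 days at 37 °C, stained with crystal violet, and colonies >64 cells counted. Survival = PEtreated/PEcontrol × 100.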

[5] = Cytotoxicity against chinese hamster V79 cells assessed as survival fraction under normoxic condition at 10 uM after 7 days by crystal violet staining relative to control; type: cell-based, Cricetulus griseus; conditions: read-out: Activity; method in brief: as §1
V79 [6] = assay: Cytotoxicity against chinese hamster V79 cells assessed as survival fraction under hypoxic condition at 10 uM after 7 days by crystal violet staining relative to control; type: functional, Cricetulus griseus; method in brief: as §2
V79 [7] = assay: Cytotoxicity against chinese hamster V79 cells assessed as concentration required to kill 99% cells under hypoxic condition after 7 days by crystal violet staining relative to control; type: functional, Cricetulus griseus; method in brief: as §2
V79 [8] = assay: Hypoxic cytotoxicity ratio, concentration required to kill 99% chinese hamster V79 cells under normoxic condition to hypoxic condition; type: functional, Cricetulus griseus
Method in brief: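 Clonogenic V79 suspension-culture assay run under both air and hypoxic gassing. Cells exposed 2 h in duplicate flasks per dose, then colonies counted after 7 days with crystal violet. Dose–response curves give the dose producing 1% of control survival in each condition. Ratio = air dose divided by hypoxic dose.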

| Compound | Ratio (Calf thymus DNA [1]) | Kq (Calf thymus DNA [2]) | viability at 168 h, 20 µM [3] [%] | Activity (V79 [4]) [%] | viability at 168 h, 10 µM [5] [%] | Activity (V79 [6]) [%] | Activity (V79 [7]) [µM] | Ratio (V79 [8]) |
| --- | --- | --- | --- | --- | --- | --- | --- | --- |
| Cc1ccc2nc3ccc(N)cc3nc2c1 | 0.85 | 6.1 | 98 | 100 |  |  |  |  |
| Cc1cc2c(cc1F)[n+]([O-])c1ccc(N)cc1[n+]2[O-] | 0.85 |  | 88 | 15 |  |  |  |  |
| Nc1ccc2nc3ccc(Br)cc3nc2c1 | 0.9 | 7.3 | 0 | 0 |  |  |  |  |
| Cc1ccc2c(c1)[n+]([O-])c1cc(O)c3ncccc3c1[n+]2[O-] |  |  | 49 | 46 |  |  |  |  |
| Cc1cc2c(cc1F)[n+]([O-])c1ccc(O)cc1[n+]2[O-] | 0.83 |  | 100 | 95 |  |  |  |  |
| CC[n+]1c(-c2ccccc2)c2cc(N)ccc2c2ccc(N)cc21 | 0.5 |  |  |  |  |  |  |  |
| O=C1c2c(O)ccc(O)c2C(=O)c2c(NCCNCCO)ccc(NCCNCCO)c21 | 0 |  |  |  |  |  |  |  |
| COc1cc(NS(C)(=O)=O)ccc1Nc1c2ccccc2nc2ccccc12 | 0.3 |  |  |  |  |  |  |  |
| Cc1ccc2c(c1)nc1cc(N)ccc1[n+]2[O-] | 0.92 | 5.3 | 100 | 100 |  |  |  |  |
| [O-][n+]1c2ccc(O)cc2[n+]([O-])c2cc(Cl)c(Cl)cc21 | 0.96 |  | 1 | 0 | 0 | 8 |  |  |
| Nc1ccc2c(c1)nc1cc(Br)ccc1[n+]2[O-] | 0.92 | 4.2 | 0 | 0 |  |  |  |  |
| Nc1ccc2c(c1)[n+]([O-])c1cc(Cl)c(Cl)cc1[n+]2[O-] | 0.98 |  | 2 | 0 | 3 | 18 | 10 | 0.9 |
| Nc1ccc2c(c1)[n+]([O-])c1cc(F)ccc1[n+]2[O-] | 0.88 | 7.8 | 0 | 0 | 30 | 0 | 2.5 | 6.8 |
| [O-][n+]1c2ccc(Br)cc2[n+]([O-])c2cc(OCc3ccccc3)ccc21 | 0.88 |  | 86 | 90 |  |  |  |  |
| O=C(CCl)Oc1ccc2c(c1)[n+]([O-])c1cc(Br)ccc1[n+]2[O-] |  |  | 84 | 62 |  |  |  |  |
| CN1CCN(c2ccc3[nH]c(-c4ccc5[nH]c(-c6ccc(O)cc6)nc5c4)nc3c2)CC1 | 0.57 |  |  |  |  |  |  |  |
